# Lmaj promast = Leishmania major promastigote growth inhibition; Leishmania major promastigotes, resazurin fluorescence viability; inhibition, % at 10 µM; 200,000 tested, 9% active; in the data active means inhibition above about 50%;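 further: promastigotes grown with compound for 44 hours at 28 °C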
# Diaphorase inh = diaphorase inhibition or chemical oxidation counter-screen | inhibition, % at 20 µM | AID 1217 | diaphorase resazurin-to-resorufin fluorescence, NADH, 16 min; bacterial (C. kluyveri) enzyme, not human | 190,000 tested, 0.69% active;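 active means primary screen inhibition at 20 µM above a set limit, cut at about 50% in these data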;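 further: plate controls were DMSO with full reaction for no effect and wells lacking NADH for full effect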
#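 Test system: Clostridium kluyveri diaphorase enzyme / Quantity: diaphorase at 0.14 U/mL in enzyme working solution / Incubation: 16-min room-temperature incubation before reading / Benchmarks: NADH-free wells as positive control, DMSO-only neutral wells / Signal: resorufin fluorescence 544/590 nm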
# Diaph act CS = activates diaphorase or chemically reduces, flagging diaphorase assay artifacts | Diaphorase/resazurin coupled assay, resorufin fluorescence, 16 min; active compounds read high; 1 = vehicle wells, 0 = NADH-free wells | activation factor at 20 µM | 190,000 tested, 0.005% active;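 active means diaphorase activity raised at least twofold by the compound at 20 µM; inactive means activation factor below 2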
#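 System – purified diaphorase enzyme from Clostridium kluyveri · Input – enzyme 0.07 U/mL final · Also added – final NADH 0.114 mM, resazurin 0.1 mM · Measured by – fluorescence of resorufin, 544 nm excitation, 590 nm emission · Timing – 16 min enzyme reaction, ambient temperature · Measure – resorufin increase flagging diaphorase activators or reducers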
# WT yeast gro inh = growth inhibition of WT yeast, mitochondrial fusion screen. 190,000 tested, 2.1% active. inhibition, % at 10 µM. mitochondrial fusion phenotypic screen, WT strain. AID 1362; in the data active means inhibition above about 58%; tested in S. cerevisiae
# ROMK mod = modulates human ROMK potassium channel activity; P48048; Tet-inducible ROMK, thallium flux fluorescence; actives lie on both sides; B-score at 10 µM; 130,000 tested, 2% active; AID 1918;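 active means signal ratio slope over the read window, or its plate-corrected B-score, at least 3 SD from the plate mean, either direction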;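 further: B-score of the F/F0 ratio slope over 7 to 12 s after thallium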
# Target sequence (P48048 whole entry, looked up): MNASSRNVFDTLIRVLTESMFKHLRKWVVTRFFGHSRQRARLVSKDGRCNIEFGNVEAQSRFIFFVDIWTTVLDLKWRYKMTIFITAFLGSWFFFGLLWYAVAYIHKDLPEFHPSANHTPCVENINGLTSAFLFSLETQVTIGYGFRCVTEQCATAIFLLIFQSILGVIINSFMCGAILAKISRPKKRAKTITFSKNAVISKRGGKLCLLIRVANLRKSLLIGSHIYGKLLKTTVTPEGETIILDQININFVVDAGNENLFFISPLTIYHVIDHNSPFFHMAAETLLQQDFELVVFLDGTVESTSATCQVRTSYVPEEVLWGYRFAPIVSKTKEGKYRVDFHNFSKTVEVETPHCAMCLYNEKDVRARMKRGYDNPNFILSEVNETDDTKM
# Cl transport mod = KCC2 (human) Cl- transport modulation; 190,000 tested, 2.2% active; Q9H2X9; B-score of Tl+ flux slope (higher = more flux/activation; lower = inhibition) at 10 µM; KCC2 cells, thallium flux FluoZin-2 fluorescence;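 active means thallium flux slope and its plate-corrected score both differing from the plate sample mean at a set confidence after two filtering rounds, in either direction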;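 further: slope of fluorescence scaled to starting intensity during 10 to 20 s after thallium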
# KCC2 secondary = confirmation of human KCC2 transport modulators; AID 1713; 3,700 tested, 15% active; shares compounds with Cl transport mod; normalised thallium flux (F/F0 slope) at 10 µM; HEK293-KCC2, thallium flux, FluoZin2 fluorescence; active compounds read high;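 active means thallium flux slope above the same plate's solvent-only control mean plus 3 SD; inconclusive means the two replicate wells disagree; inactive means no significant difference from solvent-only control wells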
# KCC2 bumet counter = bumetanide-insensitive thallium flux in KCC2 cells with ouabain, counter-screen | shares compounds with Cl transport mod | HEK293-KCC2 + bumetanide/ouabain, thallium flux FluoZin2; active compounds read high | normalized thallium flux at 10 µM | 3,700 tested, 49% active;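 active means thallium entry rate above the same plate's blocked-transporter control wells by more than 3 SD; inconclusive means the two repeat wells disagree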;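 further: raw slope of fluorescence over initial fluorescence between 10 and 20 s after thallium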
# KCC2 secondary2 = KCC2 (human) modulation, second secondary assay. shares compounds with Cl transport mod. HEK293-KCC2, thallium flux FluoZin2 fluorescence; actives lie on both sides; F/F0 rise rate, 10–20 s post-thallium. normalized thallium flux at 10 µM. 3,700 tested, 23% active;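 active means thallium flux slope more than 3 SD above or below the plate's solvent-only control mean, mostly below; inconclusive means the two repeat wells disagreed; inactive means no significant shift from solvent-only controls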;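 further: raw slope with 0.1% DMSO as baseline and bumetanide as block control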
# HEK counter1 = acts in parental HEK cells, KCC2 counter-screen; shares compounds with Cl transport mod; HEK293 parental cells, thallium flux FluoZin2, ouabain; baseline-ratio fluorescence slope, 10–20 s after thallium; thallium flux rate (normalised fluorescence) at 10 µM; 3,700 tested, 46% active; AID 1716;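 active means thallium flux rate significantly above the same plate's solvent-only control wells, beyond their mean plus 3 SD; inconclusive means the two replicate wells gave conflicting results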
# KCC2 retest ouab = modulates human KCC2 on retest with ouabain | shares compounds with Cl transport mod | HEK293-KCC2, thallium flux FluoZin2 fluorescence; bidirectional: low = inhibitor, high = activator | raw Tl+ flux slope (below DMSO = inhibition, above = activation) at 10 µM | 3,700 tested, 48% active | AID 1717;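 active means thallium flux slope beyond 3 SD from same-plate DMSO control mean in most replicates, usually higher, sometimes lower; inconclusive means repeat tests gave conflicting results; inactive means no significant difference from controls in most replicates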;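 further: slope of initial-normalized fluorescence between seconds 10 and 20 after thallium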
# HEK293 Tl flux2 = counter-screen for KCC2 modulators: effect in parental HEK293 cells. 3,700 tested, 33% active. thallium flux slope at 10 µM. shares compounds with Cl transport mod. thallium flux FluoZin-2 fluorescence slope;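 active means thallium flux slope above the same plate's solvent-control mean plus 3 SD in both duplicate wells; inconclusive means duplicate wells that disagreed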;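 further: run without ouabain in cells lacking the KCC2 cotransporter; slope of fluorescence scaled to its starting value between 10 and 20 s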
# * = called active by the depositor; ? = inconclusive; . = no result shown. Sampled rows, rich in hits. Any-hit rate of the full collection: about 12%.
SMILES,Lmaj promast,Diaphorase inh,Diaph act CS,WT yeast gro inh,ROMK mod,Cl transport mod,KCC2 secondary,KCC2 bumet counter,KCC2 secondary2,HEK counter1,KCC2 retest ouab,HEK293 Tl flux2
Cc1cc(N2CCN(C)CC2)nc2ccc(NC(=S)N3CCCCCC3)cc12,22,-16,1.2,20,0.11,1.7,.,.,.,.,.,.
Oc1ccc(-c2csc(-c3ccccc3)n2)cc1O,59*,71*,0.3,5,.,-4.4*,0.0085,?,0.027,0.007,0.021*,0.0097
Cc1cc(C(C)(C)C)ccc1OCCN1CCCC1,96*,0,1,39,0,.,0.0087,0.006,0.029,0.0067,0.02,?
CN1c2ccccc2C(O)=C(C(=S)Nc2ccc(Cl)cc2)S1(=O)=O,-7,15,0.9,17,.,.,0.0065,0.021*,0.035,0.017*,?,0.021*
O=C(O)CCCCCCCCCC(=O)c1cccs1,11,-8,1.1,10,.,-0.21,.,.,.,.,.,.
CSCCC1NC(=O)N(CC(=O)Nc2ccc(-c3ccccc3)cc2)C1=O (stereo not given),.,.,.,.,.,0.053,.,.,.,.,.,.
O=C(O)CCC(NC(=O)C(Cc1ccc2c(c1)OCO2)NC(=O)c1ccccc1)C(=O)O (stereo not given),12,6,0.9,12,.,.,.,.,.,.,.,.
CCCCNC(=O)c1onc(CSc2cccc3ccccc23)c1C(=O)O,-9,9,0.9,19,.,-4.8*,0.0073,0.006,0.029,?,0.018*,0.0094
COc1ccc(S(=O)(=O)NCCc2csc(-c3cccnc3)n2)cc1,-5,-2,1,-11,.,-1.1,.,.,.,.,.,.
C=CCn1c(CSc2nc3ccccc3s2)n[nH]c1=S,-4,-2,1,5,.,-4.4*,0.015,0.0093*,0.024*,0.0099*,0.014*,?
O=S(=O)(c1ccc(F)cc1)N1CCC(O)(c2ccc3c(c2)OCO3)CC1,-8,1,1,16,.,-4.3*,0.0071,0.0038,0.028,0.0076,0.015*,0.0099
NC(=S)NNC(=O)c1cccc(Cl)c1,.,.,.,.,-0.93,5.6*,?,?,0.032,0.01*,0.019,?
CCOC(=O)c1sc(C)c2c(=O)n(Cc3ccc(Cl)cc3)c(C)nc12,12,20,0.8,-18,.,-0.16,.,.,.,.,.,.
COc1ccccc1CCc1nnc(CCC(=O)NCCCOc2cccnc2)o1,8,2,1,-6,0.052,0.41,.,.,.,.,.,.
Cc1ccc(OCC(O)CN2CCN(c3ccccn3)CC2)c(C)c1 (stereo not given),-4,16,0.8,-1,.,-0.78,.,.,.,.,.,.
Clc1ccc(-c2csc(NNC3=NCCCCC3)n2)cc1,6,8,0.9,31,.,-4.4*,?,0.0064,0.03,0.0073,0.019*,0.0095
Cc1cc(/C=C2\SC(=S)NC2=O)c(C)n1-c1ccccc1,.,.,.,.,.,24*,0.011,0.047*,0.036,0.029*,?,0.013*
CCOC(=O)C(CCCOc1ccc(C(C)CC)cc1)C(=O)OCC (stereo not given),-2,18,0.8,17,-0.41,0.022,.,.,.,.,.,.
O=C(OCC(=O)N1CCc2ccccc2C1)c1cccs1,-2,4,1,17,-0.31,-0.19,.,.,.,.,.,.
O=C(Nc1nc2ccccc2[nH]1)C1CCCO1 (stereo not given),-4,8,0.9,0,.,0.042,.,.,.,.,.,.
C/C(=N\NC(=O)c1ccc(Cl)cc1)c1ccc(Br)s1,10,-11,1.1,9,-0.8,.,.,.,.,.,.,.
O=c1oc2ccccc2c(Nc2cccc3ccccc23)c1[N+](=O)[O-],-3,24,0.8,29,.,-2.6*,0.0077,0.0058,0.032,0.0034,0.016*,0.011
CCCCN(C(=S)NC(=O)c1cc(OC)c(OC)c(OC)c1)c1c(N)n(Cc2ccccc2)c(=O)[nH]c1=O,0,19,0.8,-12,0.34,0.18,.,.,.,.,.,.
O=C(NCC1CCCO1)C(c1ccncc1)N(Cc1cccs1)C(=O)CN1C(=O)c2ccccc2S1(=O)=O (stereo not given),-9,-15,1.2,-6,.,0.73,.,.,.,.,.,.
O=c1c2cc(Cl)ccc2[nH]c(=S)n1Cc1ccccn1,-7,10,0.9,-2,.,9.9*,0.0073,0.067*,0.047*,0.036*,0.054*,0.034*
SMILES,Lmaj promast,Diaphorase inh,Diaph act CS,WT yeast gro inh,ROMK mod,Cl transport mod,KCC2 secondary,KCC2 bumet counter,KCC2 secondary2,HEK counter1,KCC2 retest ouab,HEK293 Tl flux2
COc1cccc(C2=NOC(C(=O)N3CCN(Cc4ccccc4)CC3)C2)c1OC (stereo not given),5,4,1,-4,.,-4*,0.0065,0.0057,0.029,0.0062,0.016*,?
COc1cc(CNc2cccc(C(=O)O)c2)cc(Br)c1OCC(=O)NC(C)(C)C,8,7,0.9,-31,-0.021,-0.65,.,.,.,.,.,.
COc1ccc(C(=O)Nc2cc(OC)c(Cl)cc2OC)cc1,3,8,0.9,3,-0.32,-4.5*,0.0098,0.0086*,0.033,0.015*,0.021,0.011
S=c1[nH]nc(C2CCCCC2)n1/N=C/c1cccs1,-8,17,0.8,23,.,6.1*,0.013*,0.065*,0.033,0.023*,?,?
Cc1cccc2sc(N(CCCN(C)C)C(=O)c3cc4ccccc4oc3=O)nc12,10,7,0.9,1,.,-0.38,.,.,.,.,.,.
O=C(N/N=C/c1cc([N+](=O)[O-])cc(Br)c1O)C12CC3CCC(CC(C3)C1)C2,.,.,.,.,.,8.3*,0.0087,0.017*,0.033,0.012*,?,?
Cc1scc(C(=O)N/N=C/c2ccco2)c1C,-9,11,0.9,17,.,4.3,.,.,.,.,.,.
COC(=O)c1sccc1NC(=S)N1CCCCC1,2,15,0.9,14,-1,.,.,.,.,.,.,.
CCNC(=O)N1c2ccc(OCC)cc2C(C)=CC1(C)C,11,32,0.7,12,.,0.43,.,.,.,.,.,.
